Measured values as given in ChEMBL document CHEMBL2331506, “Design, synthesis, antiviral and cytostatic evaluation of novel isoxazolidine nucleotide analogues with a carbamoyl linker” (Bioorg Med Chem, 2013).
Activity calls are given as the source filed them. No rule for the calls is given here.

tested on: Vaccinia virus; assay: Antiviral activity against Vaccinia virus Lederle infected in human HEL cells assessed as reduction of virus-induced cytopathogenicity at 250 uM; format: functional, organism-based; conditions: Orthopoxvirus vaccinia
Outline: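 Confluent cell monolayers were infected with 100 CCID50 of virus while exposed to varying compound concentrations. Cytopathicity was scored once it was complete in untreated infected controls. EC50 was taken as the concentration that reduced virus-induced cytopathogenicity by 50%.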

Row | Structure (SMILES) | inhibition
1 | CCOP(=O)(OCC)[C@@H]1C[C@H](C(=O)Nc2cccc(Cl)c2)ON1C (mixture of isomers) | inactive
2 | CCOP(=O)(OCC)[C@@H]1C[C@H](C(=O)Nc2ccccc2Cl)ON1C (mixture of isomers) | inactive
3 | CCOP(=O)(OCC)[C@@H]1C[C@H](C(=O)Nc2ccc(OC)c(OC)c2)ON1C (mixture of isomers) | inactive
4 | CCOP(=O)(OCC)[C@H]1C[C@H](C(=O)Nc2ccc(OC)c(OC)c2)ON1C (mixture of isomers) | inactive
5 | CCOc1ccc(NC(=O)[C@H]2C[C@H](P(=O)(OCC)OCC)N(C)O2)cc1 (mixture of isomers) | inactive
6 | CCOP(=O)(OCC)[C@H]1C[C@H](C(=O)Nc2cc(OC)cc(OC)c2)ON1C (mixture of isomers) | inactive
7 | CCOP(=O)(OCC)[C@@H]1C[C@H](C(=O)Nc2cc(OC)cc(OC)c2)ON1C (mixture of isomers) | inactive
8 | CCOP(=O)(OCC)[C@H]1C[C@H](C(=O)Nc2cc(OC)c(OC)c(OC)c2)ON1C (mixture of isomers) | inactive
9 | CCOP(=O)(OCC)[C@H]1C[C@H](C(=O)Nc2cc(OC)c(OC)cc2C#N)ON1C (mixture of isomers) | inactive
10 | CCOP(=O)(OCC)[C@@H]1C[C@H](C(=O)Nc2cc(OC)c(OC)cc2C#N)ON1C (mixture of isomers) | inactive
11 | CCOP(=O)(OCC)[C@H]1C[C@H](C(=O)Nc2cc(OC)c(OC)cc2C(C)=O)ON1C (mixture of isomers) | inactive
12 | CCOP(=O)(OCC)[C@@H]1C[C@H](C(=O)Nc2cc(OC)c(OC)cc2C(C)=O)ON1C (mixture of isomers) | inactive
13 | CCOP(=O)(OCC)[C@@H]1C[C@H](C(=O)Nc2ccc(F)cc2)ON1C (mixture of isomers) | inactive
14 | CCOP(=O)(OCC)[C@H]1C[C@H](C(=O)Nc2ccc(F)cc2F)ON1C (mixture of isomers) | inactive
15 | CCOP(=O)(OCC)[C@@H]1C[C@H](C(=O)Nc2ccc(F)cc2F)ON1C (mixture of isomers) | inactive
16 | CCOP(=O)(OCC)[C@H]1C[C@H](C(=O)Nc2ccccc2Br)ON1C (mixture of isomers) | inactive
17 | CCOP(=O)(OCC)[C@@H]1C[C@H](C(=O)Nc2ccccc2Br)ON1C (mixture of isomers) | inactive
18 | CCOP(=O)(OCC)[C@@H]1C[C@H](C(=O)Nc2cccc(Br)c2)ON1C (mixture of isomers) | inactive
19 | CCOP(=O)(OCC)[C@@H]1C[C@H](C(=O)Nc2ccc(Br)cc2)ON1C (mixture of isomers) | inactive
20 | CCOP(=O)(OCC)[C@H]1C[C@H](C(=O)Nc2cccc(Cl)c2)ON1C (mixture of isomers) | inactive
21 | CCOP(=O)(OCC)[C@H]1C[C@H](C(=O)Nc2cccc([N+](=O)[O-])c2)ON1C (mixture of isomers) | inactive
22 | CCOP(=O)(OCC)[C@@H]1C[C@H](C(=O)Nc2cccc([N+](=O)[O-])c2)ON1C (mixture of isomers) | inactive
23 | CCOP(=O)(OCC)[C@H]1C[C@H](C(=O)Nc2ccc([N+](=O)[O-])cc2)ON1C (mixture of isomers) | inactive
24 | CCOP(=O)(OCC)[C@@H]1C[C@H](C(=O)Nc2ccc(C#N)cc2)ON1C (mixture of isomers) | inactive
25 | CCOP(=O)(OCC)[C@H]1C[C@H](C(=O)Nc2ccccc2C(C)=O)ON1C (mixture of isomers) | inactive
26 | CCOP(=O)(OCC)[C@@H]1C[C@H](C(=O)Nc2ccccc2C(C)=O)ON1C (mixture of isomers) | inactive
27 | CCOP(=O)(OCC)[C@H]1C[C@H](C(=O)Nc2cccc(C(C)=O)c2)ON1C (mixture of isomers) | inactive

Row | Structure (SMILES) | inhibition
28 | CCOP(=O)(OCC)[C@@H]1C[C@H](C(=O)Nc2cccc(C)c2)ON1C (mixture of isomers) | inactive
29 | CCOP(=O)(OCC)[C@@H]1C[C@H](C(=O)Nc2ccc(C)cc2)ON1C (mixture of isomers) | inactive
30 | CCOP(=O)(OCC)[C@@H]1C[C@H](C(=O)Nc2cccc(OC)c2)ON1C (mixture of isomers) | inactive
31 | CCOP(=O)(OCC)[C@H]1C[C@H](C(=O)Nc2ccccc2F)ON1C (mixture of isomers) | inactive
32 | CCOP(=O)(OCC)[C@H]1C[C@H](C(=O)Nc2cccc(F)c2)ON1C (mixture of isomers) | inactive
33 | CCOP(=O)(OCC)[C@@H]1C[C@H](C(=O)Nc2cccc(F)c2)ON1C (mixture of isomers) | inactive
34 | CCOP(=O)(OCC)[C@H]1C[C@H](C(=O)Nc2ccc(Br)cc2)ON1C (mixture of isomers) | inactive
35 | CCOP(=O)(OCC)[C@@H]1C[C@H](C(=O)Nc2ccc(Cl)cc2)ON1C (mixture of isomers) | inactive
36 | CCOP(=O)(OCC)[C@H]1C[C@H](C(=O)Nc2ccccc2[N+](=O)[O-])ON1C (mixture of isomers) | inactive
37 | CCOP(=O)(OCC)[C@@H]1C[C@H](C(=O)Nc2ccccc2[N+](=O)[O-])ON1C (mixture of isomers) | inactive
38 | CCOP(=O)(OCC)[C@H]1C[C@H](C(=O)Nc2ccc(C(C)=O)cc2)ON1C (mixture of isomers) | inactive
39 | CCOP(=O)(OCC)[C@@H]1C[C@@H](C(=O)Nc2ccccc2Cl)ON1C (racemic) | inactive
40 | CCOc1ccc(NC(=O)[C@H]2C[C@@H](P(=O)(OCC)OCC)N(C)O2)cc1 (racemic) | inactive
41 | CCOP(=O)(OCC)[C@@H]1C[C@H](C(=O)Nc2cc(OC)c(OC)c(OC)c2)ON1C (racemic) | inactive
42 | CCOP(=O)(OCC)[C@H]1C[C@H](C(=O)Nc2ccc(F)cc2)ON1C (racemic) | inactive
43 | CCOP(=O)(OCC)[C@@H]1C[C@H](C(=O)Nc2ccc([N+](=O)[O-])cc2)ON1C (racemic) | inactive
44 | CCOP(=O)(OCC)[C@H]1C[C@H](C(=O)Nc2cccc(C#N)c2)ON1C (racemic) | inactive
45 | CCOP(=O)(OCC)[C@@H]1C[C@H](C(=O)Nc2cccc(C#N)c2)ON1C (racemic) | inactive
46 | CCOP(=O)(OCC)[C@H]1C[C@H](C(=O)Nc2ccc(C#N)cc2)ON1C (racemic) | inactive
47 | CCOP(=O)(OCC)[C@@H]1C[C@H](C(=O)Nc2cccc(C(C)=O)c2)ON1C (racemic) | inactive
48 | CCOP(=O)(OCC)[C@H]1C[C@H](C(=O)Nc2cccc(C)c2)ON1C (racemic) | inactive
49 | CCOP(=O)(OCC)[C@H]1C[C@H](C(=O)Nc2cccc(OC)c2)ON1C (racemic) | inactive
50 | CCOP(=O)(OCC)[C@@H]1C[C@H](C(=O)Nc2ccccc2F)ON1C (racemic) | inactive
51 | CCOP(=O)(OCC)[C@H]1C[C@H](C(=O)Nc2cccc(Br)c2)ON1C (racemic) | inactive
52 | CCOP(=O)(OCC)[C@@H]1C[C@H](C(=O)Nc2ccc(C(C)=O)cc2)ON1C (racemic) | inactive
53 | CCOP(=O)(OCC)[C@H]1C[C@H](C(=O)Nc2ccc(C)cc2)ON1C (relative stereo) | inactive
54 | CCOP(=O)(OCC)[C@H]1C[C@H](C(=O)Nc2ccc(Cl)cc2)ON1C (relative stereo) | inactive
